Shown are actives, neighbours in structure and some others; about 1.8% of the full set was active somewhere.
LMPTP block = blocks human LMPTP phosphatase. AID 651560. recombinant LMPTP-A, OMFP fluorogenic substrate, fluorescence intensity. P24666. 360,000 tested, 0.22% active. inhibition, % at 20 µM;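 active = compounds that cut the enzyme signal by at least half of the control window in the single-dose screen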;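 also: plate controls were DMSO wells with enzyme plus substrate for no effect and substrate without enzyme for full effect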
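Assay system: LMPTP-A enzyme. Input: 0.625 nM LMPTP-A final. Probe or stimulus: 400 µM OMFP. Compound dosing: single 20 µM dose. Schedule: 50 min dark incubation at room temperature. Detection: fluorescence intensity of OMFP turnover product. Read-out: percent inhibition versus substrate-only and uninhibited controls. Benchmarks: no-enzyme low control, uninhibited high control.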
STEP inh = blocks human striatal-enriched tyrosine phosphatase. P54829. inhibition, % at 20 µM. 360,000 tested, 0.25% active. recombinant STEP, OMFP fluorogenic substrate, fluorescence;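 active = inhibition at 20 µM, scaled per plate between control wells, above about 37%, limit read from the data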;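 also: 0% = DMSO with enzyme and substrate and 100% = substrate only without enzyme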
Target sequence (P54829 whole entry, looked up): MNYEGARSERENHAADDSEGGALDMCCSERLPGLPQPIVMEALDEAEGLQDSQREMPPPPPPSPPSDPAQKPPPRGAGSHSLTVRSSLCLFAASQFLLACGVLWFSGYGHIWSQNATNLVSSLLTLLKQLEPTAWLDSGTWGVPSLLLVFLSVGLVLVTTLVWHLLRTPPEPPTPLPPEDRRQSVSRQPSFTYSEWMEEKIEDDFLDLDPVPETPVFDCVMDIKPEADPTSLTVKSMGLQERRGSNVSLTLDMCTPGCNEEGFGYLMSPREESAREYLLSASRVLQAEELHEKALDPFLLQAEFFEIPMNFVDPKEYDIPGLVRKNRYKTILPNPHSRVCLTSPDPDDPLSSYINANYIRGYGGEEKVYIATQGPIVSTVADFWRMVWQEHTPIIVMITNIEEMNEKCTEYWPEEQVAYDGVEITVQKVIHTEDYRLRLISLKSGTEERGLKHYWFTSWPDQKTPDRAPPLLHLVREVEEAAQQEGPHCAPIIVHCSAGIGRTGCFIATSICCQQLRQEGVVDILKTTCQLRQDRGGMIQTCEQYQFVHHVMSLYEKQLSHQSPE
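Assay system: isolated STEP enzyme. Buffer or medium: pH 6.0 Bis-Tris with DTT and Tween 20. Also added: fluorogenic phosphatase substrate OMFP at 25 µM final. Dosing: 20 µM, 1% DMSO. Timing: 20 min reaction, room temperature, in the dark. Measured by: fluorescence intensity, excitation 480 nm, emission 540 nm. Evaluation: normalized % inhibition.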
HKDC1 inh = inhibitors of human hexokinase HKDC1. recombinant HKDC1, G6PDH/diaphorase resazurin coupled fluorescence. inhibition, % at 20 µM. 340,000 tested, 0.16% active. AID 493160;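 active = inhibition above about 35% when tested at 20 µM, limit read from the data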;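 also: plate controls were DMSO wells with enzyme for no effect and DMSO wells lacking enzyme for full effect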
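Test system: recombinant HKDC1 (HK5) hexokinase enzyme, produced in-house / Doses: 20 µM test compound, 1% DMSO / Timing: 90 min, room temperature / Detection: G6PDH/diaphorase-coupled fluorescence, 1 mM NADP, 100 µM resazurin, 525/613 nm / Control set: DMSO wells with and without enzyme mix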
DNMT1 inh = DNMT1 (human) enzyme inhibition; 360,000 tested, 0.83% active; P26358; inhibition (reported as % activation of signal), % at 10 µM; AID 588458; DNMT1 molecular beacon, Hinp1I cleavage, fluorescence; in the data active = inhibition above about 50%
Scp1 inh = Scp-1 (human) phosphatase inhibition; 340,000 tested, 0.88% active; AID 493091; inhibition, % at 20 µM; Q9GZU7; Recombinant Scp1, phosphopeptide, malachite green phosphate absorbance;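 active = inhibition above about 50% at 20 µM, limit read from the data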;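 also: plate controls were DMSO wells with enzyme for no effect and wells lacking enzyme for full effect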
Target sequence (Q9GZU7 76-261 limits assumed): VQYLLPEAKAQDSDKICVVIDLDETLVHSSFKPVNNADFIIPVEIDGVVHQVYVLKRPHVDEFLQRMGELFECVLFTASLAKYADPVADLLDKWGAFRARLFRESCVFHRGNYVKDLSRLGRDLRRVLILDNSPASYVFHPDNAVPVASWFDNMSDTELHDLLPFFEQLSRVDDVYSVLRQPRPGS
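Material – SCP-1 phosphatase catalytic domain, residues 76-261 · Buffer or medium – Acidic Tris acetate buffer with magnesium and detergent · Also added – Phospho 17-mer peptide substrate · Compound – single 20 µM dose, 1% DMSO · Times – 45 min room-temperature reaction, 5 min colour, 30 min stabiliser · Technique – Phosphate-binding colour reagent, absorbance read at 630 nm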
SUMO1-SIM PPI = alters human SUMO1 binding to SIM partners; AID 602429; P63165; inhibition, % at 20 µM; SUMO1 binding to a labelled peptide, TR-FRET, 1 h; 360,000 tested, 0.33% active; in the data active = inhibition above about 37%
Scp-1 conf = confirmation of human Scp-1 phosphatase inhibitors. shares compounds with Scp1 inh. recombinant SCP-1 catalytic domain, phosphate release, malachite green absorbance. inhibition, % at 20 µM. 2,500 tested, 61% active. AID 540281;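 also: plate controls were DMSO with enzyme for no effect and buffer wells lacking enzyme for full effect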
MG interference = counter-screen for Scp-1 inhibitors: colorimetric interference. shares compounds with Scp1 inh. Colorimetric interference counterscreen, malachite green absorbance 630 nm. apparent inhibition (interference), % at 20 µM. 2,500 tested, under 10 active. AID 540313;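 also: compounds added after enzyme reaction finished so only phosphate colour detection is probed; plate controls were DMSO wells with completed Scp-1 reaction for no effect and substrate wells lacking enzyme for full effect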
Scp1 DSF = Scp-1 (human) binding by thermal shift; shares compounds with Scp1 inh; Recombinant SCP1, Sypro Orange thermal shift Tm; thermal shift relative to vanadate control, % at 40 µM; 1,500 tested, 25% active; AID 540329;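 active = substances whose mean melting-temperature shift, as a percentage of the reference inhibitor's shift, reaches about 5.3%, limit read from the data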;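 also: 0% = Tm of DMSO wells and 100% = Tm with sodium orthovanadate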
* marks the source's active call; other numbers are inactive results; . = no result given.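 The calls were made as follows, unless noted: active = inhibition of at least 30% at 20 µM; inactive = the rest.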

SMILES	LMPTP block	STEP inh	HKDC1 inh	DNMT1 inh	Scp1 inh	SUMO1-SIM PPI	Scp-1 conf	MG interference	Scp1 DSF
CC(=NNC(=O)c1ccncc1)c1ccccc1O	-1.2	-0.1	-1.0	6.8	-6.7	-5.2	.	.	.
CCCCn1c(N)c(N(CCC(C)C)C(=O)CSc2nc3ccccc3n2C)c(=O)[nH]c1=O	-1.1	-2.1	-2.4	4.5	2.6	1.9	.	.	.
O=C(O)CCn1nnc(-c2ccccc2)n1	-1.4	1.0	-6.1	4.3	-3.2	-1.2	.	.	.
O=C(C1CC(=O)N(C2CCCC2)C1)N1CCN(c2cccc(Cl)c2)CC1 (stereo not drawn)	0.1	-2.2	-5.6	-0.3	-4.2	1.7	.	.	.
CC(=O)c1ccc(NC(=O)CCc2nc3sc4c(c3c(=O)[nH]2)CCCC4)cc1	8.4	4.2	4.3	17.4	51.8*	-1.3	65.1*	-21.3	-0.2
CCOC(=O)COc1ccccc1/C=N\NC(=O)c1cc2c(ccc3ccccc32)o1	5.8	4.2	-2.6	-4.8	83.7*	-10.1	39.4*	-2.7	0.1
COc1cccc(CCNC(=O)CCc2nnc(Cc3cc(OC)ccc3OC)o2)c1	-0.8	-1.3	0.0	-3.7	-8.3	0.9	.	.	.
COc1cc(/C=N/NC(=O)CSc2cc(C)c(Br)cc2C)ccc1O	0.9	3.1	2.3	-10.4	-2.0	-2.3	.	.	.
CCSc1nnc(NC(=O)C2CC=CCC2C(=O)O)s1 (stereo not drawn)	0.0	11.6	-6.4	26.8	86.7*	4.5	52.5*	-7.6	-5.3
O=C(CSc1nnc(COc2ccccc2)n1Cc1ccco1)NCc1ccco1	5.1	1.8	6.0	32.5	87.6*	4.5	67.3*	-11.4	-13.2
O=C(N/N=C/c1ccccn1)c1cc(-c2ccc(Br)s2)[nH]n1	1.4	33.6	-25.8	33.7	67.2*	-0.9	51.9*	-8.4	-12.7
Cc1ccc(C(=O)OCC(=O)c2ccc(CC(=O)N3CCOCC3)s2)cc1C	3.9	2.7	-1.0	16.9	55.5*	-5.8	56.6*	-15.6	3.5
COC(=O)C1=C(CS(=O)(=O)c2ccccc2)NC(=O)NC1c1ccc(O)cc1 (stereo not drawn)	-0.8	-1.6	-0.7	0.8	4.0	-1.3	.	.	.
O=C(NCc1ccc2c(c1)OCO2)C1CC(=O)N(CCc2ccccc2)C1 (stereo not drawn)	-1.6	6.2	2.7	-2.2	-9.8	6.8	-8.1	-8.2	.
CCCCC1=CC2=C(c3ccco3)C(=O)C(C)(OC(=O)c3ccc(OC)cc3)C(=O)C2=CN1Cc1ccc2c(c1)OCO2 (stereo not drawn)	22.6	0.6	22.7	26.0	62.7*	-6.8	5.4	0.3	.
C[N+]1(CC(=O)OCCCc2ccccc2)CCOCC1	-2.2	-4.9	-7.4	1.7	99.6*	-0.9	80.5*	-17.5	-9.7
CS(=O)(=O)N(CC(=O)N1CCCCCC1)c1ccc(Cl)cc1	-2.8	0.4	-5.8	-5.2	59.4*	0.6	-0.4	-5.2	.
COc1ccc(CNC(=O)C(OC(=O)c2ccco2)c2ccccc2F)cc1 (stereo not drawn)	-1.0	0.5	-1.0	-0.5	56.9*	0.6	-16.6	-13.4	.
Cc1ccc([N+](=O)[O-])cc1NC(=S)NC(=O)c1cccs1	-1.5	-1.8	-5.5	16.6	-3.9	-2.9	.	.	.
Cc1cccc(C(=O)NNC(=O)c2ccc(-c3ccccc3)cc2)c1	42.6	11.0	-0.6	40.7	70.0*	5.0	73.3*	-16.1	-8.9
COc1ccc(CCCc2nnc(SCC(=O)Nc3ccc(C)c(C)c3)o2)cc1	-0.4	-3.2	1.5	-0.7	89.6*	-0.2	-3.2	-15.1	.
O=c1[nH]c2ccccc2c2nc3ccccn3c12	0.0	2.3	6.9	8.3	0.4	-2.5	.	.	.
Cc1c(C(=O)O)cccc1-n1c(C)cc(C=O)c1C	-0.3	5.9	-4.9	46.0	56.1*	-1.6	43.7*	-13.7	-4.6
CCC(Oc1ccccc1)C(=O)Nc1ccsc1C(=O)OC (stereo not drawn)	0.4	32.5	4.2	-2.0	-5.5	3.8	.	.	.
O=C(O)c1cccc(N2C(=O)C3CC=C(Cl)CC3C2=O)c1 (stereo not drawn)	-0.8	0.3	-1.1	41.9	109.1*	13.0	57.4*	-20.0	-23.1
SMILES	LMPTP block	STEP inh	HKDC1 inh	DNMT1 inh	Scp1 inh	SUMO1-SIM PPI	Scp-1 conf	MG interference	Scp1 DSF
COc1ccccc1/C=C/C(=O)NNC(=O)c1cc(C)oc1C	-0.4	-1.3	-1.6	-1.6	1.4	-8.7	.	.	.
Cc1ccc(CCN2CC(C(=O)NCCCN3CCOCC3)CC2=O)cc1 (stereo not drawn)	-3.2	-8.3	-7.5	2.1	-1.9	-1.6	-9.3	-10.9	.
COc1ccc2c(c1)c(=O)oc1cc(OCC(=O)NC3CCCCC3)ccc12	3.7	6.3	7.9	51.7*	70.5*	-16.9	55.6*	-15.3	-16.0
CCOC(=O)C1=NN(c2ccc(C)cc2)CC1C(=O)OC (stereo not drawn)	-0.9	-4.0	-7.5	2.2	-10.3	-17.6	.	.	.
O=C(COC(=O)c1ccc(O)cc1O)Nc1cc(-c2ccccc2)nn1-c1ccccc1	2.8	0.4	-0.9	-3.0	-6.9	-2.8	.	.	.
COc1ccc(/C=N/NC(=O)CCn2c3ccccc3c3ccccc32)cc1O	2.7	-3.3	-6.7	-6.4	56.2*	-6.0	-19.4	-14.2	.
Cc1ccc(NC(=O)CN(C)C(=O)c2ccc(S(=O)(=O)N(C)c3ccccc3)cc2)cc1	0.4	-2.9	0.6	-1.1	54.2*	-3.2	22.1	-12.6	.
Cc1ccn2c(=O)nc(SCC(=O)NCc3ccccc3Cl)nc2c1	16.0	1.2	10.4	5.8	46.9	7.6	57.1*	-18.6	-1.5
Cc1cc(C(=O)Nc2ccccc2C(=O)O)ccc1NC(=O)COc1ccccc1Cl	11.1	22.0	13.7	0.9	80.0*	19.1	51.9*	1.2	6.7*
Cc1csc2ncc(C(=O)N3CCCc4ccccc43)c(=O)n12	0.6	0.4	-2.3	1.9	87.3*	-1.4	-15.7	-18.1	.
CCOCCCN1CC(C(=O)NCCc2ccccc2)CC1=O (stereo not drawn)	0.0	0.3	-5.3	1.8	-2.7	0.2	-14.1	-16.1	.
CCCSc1nnc(NC(=O)CSc2sc3c(O)cc(=O)[nH]c3c2C#N)s1	-0.1	-3.8	13.4	-1.4	70.1*	2.1	65.4*	-15.9	11.8*
Cc1ccc(NC(=O)CSc2nc3[nH]ncc3c(=O)[nH]2)cc1Cl	0.2	-2.9	-5.4	-8.7	58.2*	9.7	29.3	-12.9	.

Screening results deposited in PubChem by Sanford-Burnham Center for Chemical Genomics.
